The record followed here is ChEMBL document CHEMBL1126141, “Substituted 4,6-diaminoquinolines as inhibitors of C5a receptor binding” (J Med Chem, 1992).

In brackets after ≈: the same amount, converted by molar mass.

The target in assay [1] is T1, C5a anaphylatoxin chemotactic receptor 1 (Homo sapiens, UniProt P21730).
T1 sequence (P21730 whole entry): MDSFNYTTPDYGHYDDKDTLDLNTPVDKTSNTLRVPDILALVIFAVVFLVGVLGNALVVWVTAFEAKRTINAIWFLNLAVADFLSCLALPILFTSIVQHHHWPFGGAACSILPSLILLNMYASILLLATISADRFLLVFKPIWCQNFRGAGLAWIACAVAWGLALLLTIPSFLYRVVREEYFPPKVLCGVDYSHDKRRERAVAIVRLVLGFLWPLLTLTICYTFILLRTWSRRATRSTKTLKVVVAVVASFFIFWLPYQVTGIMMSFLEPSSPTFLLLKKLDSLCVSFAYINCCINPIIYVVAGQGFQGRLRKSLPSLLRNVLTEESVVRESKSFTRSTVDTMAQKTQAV
The assay is described as follows: Ability to inhibit binding of radiolabeled C5a anaphylatoxin to intact membrane bound receptor from human neutrophils. An outline of the steps: (§1)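 Buffer was HBSS with 10 mM pMSF and 0.5% BSA, HEPES pH 7.2. Compounds were added from 1% aqueous DMSO. Filtration used polyethyleneimine-soaked GF filters, read by gamma counting. Nonspecific binding was set with ≥20 ng unlabeled C5a. IC50 came from a four-parameter logistic fit.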

Assay [2] is filed under the species Homo sapiens. The assay is described as follows: Compound was tested for the inhibition of C5a- induced human neutrophil activation. The assay is classed as functional. The method in brief: (§2)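 Freshly isolated human PMN (Ficoll-Hypaque, erythrocytes lysed with NH4Cl/EDTA/KHCO3), 4×10^5/mL in HBSS. Preincubated with compound or 1% aqueous DMSO 20 min at 37 °C, then cytochalasin B (5 μg/mL final) 5 min. Stimulated 5 min at 37 °C with C5a or fMLF, or no stimulus for nonspecific release. MPO read with dimethoxybenzidine/H2O2 at pH 6.0, azide-quenched at 2 min, A450. Duplicate or triplicate.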

Assay [3] is filed under the species Homo sapiens. Briefly: Compound was tested for the inhibition of fMLF- induced human neutrophil activation. The assay is classed as functional. An outline of the steps:
as §2

The target in assay [4] is T2, Myeloperoxidase (Homo sapiens, UniProt P05164).
T2 sequence (P05164 whole entry): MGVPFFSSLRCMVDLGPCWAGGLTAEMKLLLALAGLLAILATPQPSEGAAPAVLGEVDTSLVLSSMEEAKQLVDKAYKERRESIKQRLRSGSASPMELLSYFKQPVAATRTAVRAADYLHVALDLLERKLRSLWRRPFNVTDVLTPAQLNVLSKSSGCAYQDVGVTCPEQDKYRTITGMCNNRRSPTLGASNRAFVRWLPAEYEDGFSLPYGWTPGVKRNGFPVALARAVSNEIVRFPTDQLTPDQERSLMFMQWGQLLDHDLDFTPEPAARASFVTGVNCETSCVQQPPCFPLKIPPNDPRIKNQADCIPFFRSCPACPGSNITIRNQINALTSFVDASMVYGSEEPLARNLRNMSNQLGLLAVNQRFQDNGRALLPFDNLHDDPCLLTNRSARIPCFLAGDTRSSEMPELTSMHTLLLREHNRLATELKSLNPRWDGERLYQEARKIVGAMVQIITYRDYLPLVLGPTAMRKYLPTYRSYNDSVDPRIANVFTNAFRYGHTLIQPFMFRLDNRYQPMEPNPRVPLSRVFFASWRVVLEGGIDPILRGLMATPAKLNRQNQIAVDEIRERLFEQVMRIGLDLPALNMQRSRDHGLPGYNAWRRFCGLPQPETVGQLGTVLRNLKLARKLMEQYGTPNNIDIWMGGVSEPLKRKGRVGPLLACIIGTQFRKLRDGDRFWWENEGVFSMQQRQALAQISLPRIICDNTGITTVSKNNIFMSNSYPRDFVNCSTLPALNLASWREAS
Briefly: Compound was tested for the induction of nonspecific myeloperoxidase (MPO) release. Type of assay: functional. The method in brief: as §2

The target in assay [5] is T1, C5a anaphylatoxin chemotactic receptor 1. Briefly: Compound was tested for its ability to inhibit binding of radiolabeled C5a anaphylatoxin chemotactic receptor to intact membrane bound receptor from human neutrophils.; insoluble. An outline of the steps: as §1

Broadly, the IC50 is the concentration that inhibits the measured activity by half. `Cc1cc(NCc2ccccc2)c2cc(NC(=O)C(=O)Nc3ccc4nc(C)cc(NCc5ccccc5)c4c3)ccc2n1` gave an IC50 in assay [1] of more than 86.1 µM.
On to `Cc1cc(N)c2cc(NC(=O)CCCCC(=O)Nc3ccc4nc(C)cc(N)c4c3)ccc2n1`, for which the IC50 in assay [1] is more than 110 µM.
What is called EC50 is the concentration at which the effect is half-maximal. In assay [1], `Cc1cc(N)c2cc(NC(=O)C(=O)Nc3ccc4nc(C)cc(N)c4c3)ccc2n1` gave a half-maximal inhibitory concentration (IC50) of 4.99 µM. In addition, it took 4 µg/mL (≈ 9.99 µM) to reach a half-maximal effect in assay [2] (EC50).
On to `Cc1cc(N)c2cc(NC(=O)/C=C/c3ccccc3C(F)(F)F)ccc2n1`, for which the IC50 in assay [1] is 24.2 µM. Moreover, the EC50 in assay [2] and in assay [3] was 4 µg/mL (≈ 10.8 µM) in each case.
`Cc1cc(N)c2cc(C(=O)NCc3ccccc3)ccc2n1` showed an IC50 in assay [1] of more than 343 µM.
Turning to `Cc1ccc2cc(NC(=O)Nc3ccc4nc(C)ccc4c3)ccc2n1`, the IC50 in assay [1] was more than 146 µM.
On to `Cc1cc(N)c2cc(NC(=O)c3ccc4ccccc4c3)ccc2n1`, for which, in assay [1], the IC50 is 91.6 µM.
In assay [1], `CCCC(=O)Nc1ccc2nc(C)cc(N)c2c1` registered an IC50 of more than 411 µM.
With `CCCCCCCCNc1cc(C)nc2ccc(NC(=O)/C=C/c3ccccc3Cl)cc12`, the half-inhibitory concentration (IC50) in assay [1] is more than 222 µM.
Same read-out and setting: next, `CCCCCCCCNC(=O)c1ccc2nc(C)cc(N)c2c1`: more than 319 µM.
Regarding `Cc1cc(NCc2ccccc2)c2cc(NC(=O)/C=C/c3ccccc3Cl)ccc2n1`, the half-inhibitory concentration (IC50) in assay [1] was more than 234 µM. Also, the EC50 in assay [4] is 11.7 µM; in assay [2] it was less than 3 µg/mL; in assay [3], less than 3 µg/mL.
In assay [1], `Cc1cc(N)c2cc(NC(=O)/C=C/c3cccc(C(F)(F)F)c3)ccc2n1` showed a half-inhibitory concentration (IC50) of 10.8 µM.
Compound `Cc1cc(NCc2ccccc2)c2cc(N)ccc2n1` showed an IC50 in assay [1] of more than 380 µM.
As for `Cc1cc(N)c2cc(NC(=O)/C=C/c3ccccc3Cl)ccc2n1`, in assay [1], the concentration for half-maximal inhibition (IC50) is 35.5 µM. The values for the EC50 in assay [2] and in assay [3] were 4 µg/mL (≈ 11.8 µM) and 5 µg/mL (≈ 14.8 µM), respectively.
As for `COc1cc(C)nc2ccc(NC(=O)/C=C/c3ccccc3Cl)cc12`, the IC50 in assay [1] was more than 142 µM.
In the case of `Cc1cc(N)c2cc(NC(=O)CCCCCCCCC(=O)Nc3ccc4nc(C)cc(N)c4c3)ccc2n1`, in assay [1], the IC50 was more than 97.5 µM.
For the compound `Cc1cc(N)c2cc(NC(=O)/C=C/c3c(F)c(F)c(F)c(F)c3F)ccc2n1`, in assay [5], the concentration for half-maximal inhibition (IC50) entry is “Not Active”.
`Cc1cc(N)c2cc(NC(=O)CC(=O)Nc3ccc4nc(C)cc(N)c4c3)ccc2n1` had an IC50 in assay [1] of 43.4 µM.
In assay [1], `Cc1cc(N)c2cc(NC(=O)/C=C/c3ccc(C(F)(F)F)cc3)ccc2n1` had a half-inhibitory concentration (IC50) of 18.8 µM.
`Cc1cc(N)c2cc(NC(=O)c3ccccc3)ccc2n1` came in with an IC50 in assay [1] of more than 361 µM.
Still for that read-out and setting: next, `Cc1cc(N)c2cc(N)ccc2n1`: more than 577 µM.
In turn, `Cc1cc(N)c2cc(NC(=O)/C=C/c3c(Cl)cccc3Cl)ccc2n1` gave an IC50 in assay [1] of 21.5 µM. Besides, the EC50 in assay [2] and in assay [3] was 4 µg/mL (≈ 10.7 µM) each time.
`Cc1cc(N)c2cc(NC(=O)/C=C/c3ccccc3)ccc2n1` gave an IC50 in assay [1] of 98.9 µM.
Take `Cc1cc(N)c2cc(NC(=O)CCc3ccccc3)ccc2n1`: in assay [1], the IC50 was more than 327 µM.
Same read-out and setting: under `CCCCCCCC(=O)Nc1ccc2nc(C)cc(N)c2c1` stands 100 µM; under `Cc1cc(NCc2ccccc2)c2cc(NC(=O)/C=C/c3ccccc3C(F)(F)F)ccc2n1`, more than 217 µM.
The compound `Cc1cc(N)c2cc(NC(=O)Nc3ccc4nc(C)cc(N)c4c3)ccc2n1` [AMINOQUINURIDE] showed an IC50 in assay [1] of 8.86 µM. In assay [2], this compound showed an EC50 of 15 µg/mL (≈ 40.3 µM).
